Shown are actives, neighbours in structure and some others; about 4.3% of the full set was active somewhere.
MC4R antagonist: blocks human MC4R cAMP signaling | P32245 | MC4R-expressing cells, MTII-stimulated cAMP, LANCE TR-FRET | inhibition, % at 6.5 µM | 360,000 tested, 0.48% active | AID 540295;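 active = inhibition above its plate's cutoff, the mean of tested wells on that plate plus 3 SD, cut at about 29% in these data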
Target sequence (P32245 whole entry, looked up): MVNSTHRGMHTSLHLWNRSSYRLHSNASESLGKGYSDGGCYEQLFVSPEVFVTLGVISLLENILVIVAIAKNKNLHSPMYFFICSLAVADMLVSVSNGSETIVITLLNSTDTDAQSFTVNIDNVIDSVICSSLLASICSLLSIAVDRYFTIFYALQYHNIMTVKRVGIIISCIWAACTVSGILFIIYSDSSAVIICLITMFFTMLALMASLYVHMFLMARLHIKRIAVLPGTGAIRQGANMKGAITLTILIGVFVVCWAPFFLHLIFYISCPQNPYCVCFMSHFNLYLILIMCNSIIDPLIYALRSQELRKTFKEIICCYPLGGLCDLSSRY
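Assay system: U2OS cells stably expressing human melanocortin 4 receptor (MC4R) / Dosing: 6.5 µM / Timing: compound 30 min, challenge 1 h, detection 1 h / Measured by: Eu-cAMP/anti-cAMP TR-FRET, emission 671 nm / Replicates: singlicate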
MC4R ag barr: human MC4R agonism via beta-arrestin. 360,000 tested, 0.98% active. U2OS MC4R beta-arrestin complementation, luminescence; percent of melanotan II response, DMSO zero. activation, % at 8.9 µM. P32245;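 active = activation above a per-plate cutoff, the mean activation of sample wells on that plate plus 3 SD, cut at about 8% in these data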
TAAR1 antagonist: antagonists of human TAAR1; AID 624466; Q96RJ0; CHO RD-HGA16 TAAR1, Fluo-8 calcium fluorescence, antagonist; inhibition, % at 3 µM; 360,000 tested, 1.5% active;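 active = inhibition above a per-plate cutoff, the mean inhibition of test compounds on that plate plus 3 SD, cut at about 49% in these data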
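Test system – hTAAR1-expressing CHO RD-HGA16 cells, Gα16-coupled · Reagent – β-PEA at EC80 concentration, post-compound challenge · Compound dosing – 3 µM, single point · Timing – 140 s kinetic read after compound, 140 s after agonist · Detection – Fluo-8 intracellular calcium dye fluorescence, real-time kinetic reads · Control set – DMSO and EC80 PEA controls · Repeats – n of 1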
TAAR1 ag: human TAAR1 agonism; Q96RJ0; CHO RD-HGA16 TAAR1, Fluo-8 calcium fluorescence; vehicle wells 0%, saturating PEA agonist 100%; activation, % at 3 µM; 360,000 tested, 0.99% active;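 active = activation above the mean activation of all test compounds in the run plus 3 SD, cut at about 38% in these data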
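test system = CHO RD-HGA16 cells carrying human TAAR1 plus Gα16 | schedule = 17-24 h seeding, 75 min 37 °C dye, 30 min RT | compound dosing = 3 µM single concentration | control set = DMSO and PEA EC100 | replicates = n 1 | signal = Fluo-8 fluorescence, 5 s baseline then 140 s kinetic read | measure = percent activation vs PEA EC100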
HTR2A ag: mouse HTR2A agonism via beta-arrestin recruitment | P35363 | CHO-K1 mHTR2A beta-arrestin complementation, luminescence; percent of 30 µM serotonin response | activation, % at 7.6 µM | 360,000 tested, 0.66% active | AID 624169;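 active = activation above a run cutoff, the mean activation of all tested compounds plus 3 SD, cut at about 14% in these data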
B2AR ag: agonists of human beta-2 adrenergic receptor inducing internalization | Am2.2-beta2AR cells, FAP receptor internalization, flow cytometry | response, % (concentration not given with the values) | 340,000 tested, 0.43% active | P07550;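 active = response above a set limit, near 3 SD of response in nonfluorescent compounds, cut at about 42% in these data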
Target sequence (P07550 whole entry, looked up): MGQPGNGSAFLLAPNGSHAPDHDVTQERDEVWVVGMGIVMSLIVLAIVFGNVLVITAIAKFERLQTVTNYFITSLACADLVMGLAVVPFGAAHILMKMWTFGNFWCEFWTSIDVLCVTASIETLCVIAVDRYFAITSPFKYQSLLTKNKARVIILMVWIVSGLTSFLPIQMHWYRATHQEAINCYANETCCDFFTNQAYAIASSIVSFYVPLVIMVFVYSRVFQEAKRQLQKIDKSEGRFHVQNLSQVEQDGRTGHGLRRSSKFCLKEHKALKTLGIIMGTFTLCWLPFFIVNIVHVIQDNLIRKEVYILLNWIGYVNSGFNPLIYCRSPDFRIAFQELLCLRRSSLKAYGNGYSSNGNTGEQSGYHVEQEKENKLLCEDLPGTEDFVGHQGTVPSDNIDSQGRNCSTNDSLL
Beta2AR ag CP1: activates human beta-2 adrenergic receptor; shares compounds with B2AR ag; 1,100 tested, 25% active; Am2.2-beta2AR cells, FAP surface receptor, flow cytometry; stronger effect = lower value; percent response (surface receptor), % at 10 µM;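 active = surface receptor percent response at or below 58%, roughly 3 SD from nonfluorescent compounds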
FAP fluor counter: counter-screen for beta-2AR agonists: fluorescence in Am2.2 cells. shares compounds with B2AR ag. FAP fluorogen flow cytometry, fluorescence counterscreen; stronger effect = lower value. calls only at 10 µM. 1,100 tested, under 10 active;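 active = percent response below a set limit in fluorescence channel 1 and below 50% in channel 8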
Each line names hits and unclear results; the compound was inactive in the other large screens (follow-up assays come after a bar, where shown).

Cc1ccc(Cn2c(N)c(S(=O)(=O)c3cccs3)c3nc4ccccc4nc32)cc1	B2AR ag 52.2 | Beta2AR ag CP1 inactive | FAP fluor counter inactive
Cc1cccc(N2CC(C(=O)Nc3nccs3)CC2=O)c1C (centres undefined)	none
Cc1ccccc1-c1nc2c3ccccc3nc(=S)n2[nH]1	none | Beta2AR ag CP1 inactive | FAP fluor counter inactive
CC(C)(C)S(=O)(=O)N1C[C@H]2CC(=O)C=C2[C@@H]1CCO	none (no result: MC4R antagonist, MC4R ag barr, HTR2A ag, B2AR ag)
O=C(O)c1cc(O)ccc1NC(=O)c1cccc2ccccc12	B2AR ag 69 | Beta2AR ag CP1 inactive | FAP fluor counter inactive
Cc1nnc(NC(=O)CSc2nnc(CNC(=O)c3ccccc3F)n2C(C)C)s1	none
CSc1ccc(C(=O)C2CCCN(Cc3cccn3-c3cccnc3)C2)cc1 (centres undefined)	B2AR ag 69.5 | Beta2AR ag CP1 19.4 | FAP fluor counter inactive
C=CCN1CC(COc2ccc(OC)cc2)OCCS1(=O)=O (centres undefined)	none (no result: MC4R antagonist, MC4R ag barr, HTR2A ag, B2AR ag)
CC1CC(C)CN(S(=O)(=O)c2ccc(C(=O)NCCCn3ccnc3)cc2)C1 (centres undefined)	B2AR ag 55 (no result: TAAR1 antagonist, TAAR1 ag) | Beta2AR ag CP1 inactive | FAP fluor counter inactive
O=C(Nc1ccccc1C(=O)NCc1ccccc1)c1ccccc1Br	none
CCOC(=O)c1cn(C2CC2)c2c(F)c(NCCCN(C)C)c(F)cc2c1=O	B2AR ag 64 | Beta2AR ag CP1 38 | FAP fluor counter inactive
Cc1cc(C)cc(NC(=O)C(OC(=O)c2sccc2C)c2ccccc2)c1 (centres undefined)	B2AR ag 64.4 | Beta2AR ag CP1 inactive | FAP fluor counter inactive
COc1ccc(CN2CCC2(C)C(=O)NCCc2c[nH]c3ccccc23)c2ccccc12 (centres undefined)	none (no result: B2AR ag)
O=C(O)c1cc([N+](=O)[O-])ccc1N1CCCCC1	none
Cc1csc(NC(=O)CCc2c(C)nc3cc(-c4ccc(Cl)cc4)nn3c2C)n1	B2AR ag 63.4 | Beta2AR ag CP1 inactive | FAP fluor counter inactive
CCOCCCNC(=O)c1cc(-c2cccnc2)nc2ccc(S(=O)(=O)N3CCC(C)CC3)cc12	B2AR ag 59 (no result: TAAR1 antagonist, TAAR1 ag) | Beta2AR ag CP1 57 | FAP fluor counter inactive
COc1ccc(O)c(/C=N/NC(=O)c2c(C)nnn2-c2nonc2N)c1	none
O=C(Cc1ccccc1)NC1(Cc2ccc(O)cc2)CCCCC1	B2AR ag 57 | Beta2AR ag CP1 47 | FAP fluor counter inactive
N=c1n(CC(=O)c2ccc([N+](=O)[O-])cc2)c2ccccc2n1Cc1ccc(Cl)cc1	B2AR ag 91 | Beta2AR ag CP1 37 | FAP fluor counter inactive
CC1C[C@@]2(NC(=O)NC2=O)C(C)CN1C (some centres undefined)	B2AR ag 46.2 | Beta2AR ag CP1 inactive | FAP fluor counter inactive
O=C(Nc1ccc(N2CCN(C(=O)c3ccccc3)CC2)cc1)c1ccc(Br)o1	none | Beta2AR ag CP1 inactive | FAP fluor counter inactive
Cc1c(C(=O)Nc2ccc(S(=O)(=O)Nc3ncccn3)cc2)oc2ccccc12	none
CC1C(=O)N(Cc2cn(CCC3OCCO3)nn2)CCS(=O)(=O)N1Cc1ccc(-c2ccccc2)cc1 (centres undefined)	none (no result: B2AR ag)
Cc1cc(C)cc(C(=O)NC(CC(N)=O)c2ccc(N3CCN(c4ccccn4)CC3)c([N+](=O)[O-])c2)c1 (centres undefined)	B2AR ag 68 | Beta2AR ag CP1 18 | FAP fluor counter inactive
COC(=O)CC1N(S(=O)(=O)c2ccc(C)cc2)c2ccccc2C1(C(=O)OC)C(=O)OC (centres undefined)	none (no result: MC4R antagonist, MC4R ag barr, B2AR ag)
O=C(Oc1c(CN2CCOCC2)cc(Cl)c2cccnc12)c1ccccc1Cl	none | Beta2AR ag CP1 inactive | FAP fluor counter inactive
O=C(COc1ccccc1Cl)Nc1ccc(NC(=O)c2ccco2)cc1	none
COc1ccc(-c2sc3cc4c(cc3c2C#Cc2cncn2C)OCO4)cc1	B2AR ag 56.4 | Beta2AR ag CP1 inactive | FAP fluor counter inactive
CC(=O)N1CCN(c2cc(N3CCCC3)c(F)cc2[N+](=O)[O-])CC1	none
Nc1nonc1-n1nnc(C(=O)N/N=C/c2cccnc2)c1-c1ccccc1	none
COc1ccc2ccccc2c1CNC(C)c1ccccc1 (centres undefined)	none
COc1cc(OC)c(NS(=O)(=O)c2cc(Br)cnc2N)cc1Cl	none
O=C(Nc1ccc(S(=O)(=O)Nc2nccs2)cc1)c1cccc(N2C(=O)c3ccccc3C2=O)c1	none | Beta2AR ag CP1 inactive | FAP fluor counter inactive
O=C(Nc1ccc(F)cc1)c1cccc(N2C(=O)c3ccccc3C2=O)c1	none | Beta2AR ag CP1 inactive | FAP fluor counter inactive
COC(=O)c1ccc(CN2C(=O)[C@]3(OCCC=C[C@H]3C)c3cc(OC)ccc32)cc1	none (no result: MC4R antagonist, MC4R ag barr, HTR2A ag, B2AR ag)
N=c1n(CC(=O)c2ccc([N+](=O)[O-])cc2)c2ccccc2n1Cc1ccccc1Cl	B2AR ag 93 | Beta2AR ag CP1 24 | FAP fluor counter active
COc1ccc(OC)c(C(=O)NC(CC(N)=O)c2ccc(N3CCN(c4ccccn4)CC3)c([N+](=O)[O-])c2)c1 (centres undefined)	none | Beta2AR ag CP1 inactive | FAP fluor counter inactive
CN(Cc1ccccc1)C(=O)[C@@H]1CCCN1C(=O)OC(C)(C)C	none (no result: MC4R antagonist, MC4R ag barr, B2AR ag)
COc1ccc(NC(=O)C2Cc3c(-c4cccc(C(N)=O)c4)ccnc3O2)cc1 (centres undefined)	none (no result: B2AR ag)
Cc1ccc(S(=O)(=O)NC(C)(C)CN2CCC(Cc3ccccc3)CC2)cc1	MC4R ag barr 8.4, B2AR ag 50.0 | Beta2AR ag CP1 inactive | FAP fluor counter inactive
CC(O)(c1cccnc1)c1nc(-c2cccc(C(F)(F)F)c2)cs1 (centres undefined)	none (no result: B2AR ag)
C=CCc1ccc(OCCOc2ccc(/C=N/n3cnnc3)cc2OCC)c(OC)c1	B2AR ag 57.0 | Beta2AR ag CP1 33.5 | FAP fluor counter inactive
C=C1CC[C@@H]2[C@](C)(CCC[C@@]2(C)/C=C/[C@@H](O)C(C)(C)O)[C@H]1CC(=O)NCCS(=O)(=O)O	none
COc1ccc(CCNCC(O)Cn2c3ccccc3c3ccccc32)cc1OC (centres undefined)	B2AR ag 47.6 | Beta2AR ag CP1 53.0 | FAP fluor counter inactive
CCOc1ccc(N(Cc2cc3ccc(C)cc3[nH]c2=O)S(=O)(=O)c2ccccc2)cc1	none
CCCC(=O)N1CCN(c2ccc(NC(=O)c3ccc(Br)o3)cc2)CC1	none | Beta2AR ag CP1 inactive | FAP fluor counter inactive
